Positions of bridges follow the written chain, without caps; N, C: chain ends. Non-standard residues stand in square brackets, D forms with d. Residues, ends and D or L forms follow the SMILES beside them. Chains are numbered I, II in the order given. Nva = CCC[C@H](N)C(=O)O
Columns and labels:
[1] = target: T1, Neuropeptide Y receptor type 1 (Homo sapiens) (UniProt P25929); test: Antagonist activity against human NPY1 receptor in CHO cells by inhibition of forskolin-stimulated cAMP synthesis; format: functional, cell-based
T1 sequence (whole entry): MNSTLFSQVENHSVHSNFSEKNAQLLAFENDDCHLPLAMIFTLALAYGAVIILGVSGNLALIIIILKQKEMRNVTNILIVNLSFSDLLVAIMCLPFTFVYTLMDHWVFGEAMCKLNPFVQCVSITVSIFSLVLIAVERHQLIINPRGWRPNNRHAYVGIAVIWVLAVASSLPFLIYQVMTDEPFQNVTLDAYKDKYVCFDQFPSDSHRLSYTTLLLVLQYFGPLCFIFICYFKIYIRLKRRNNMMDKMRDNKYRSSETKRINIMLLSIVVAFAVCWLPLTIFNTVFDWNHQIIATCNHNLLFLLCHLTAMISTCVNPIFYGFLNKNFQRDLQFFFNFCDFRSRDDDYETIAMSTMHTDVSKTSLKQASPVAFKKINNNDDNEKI

[2] = organism: Homo sapiens; test: Selectivity for human NPY4 over NPY2 receptor
[3] = organism: Homo sapiens; test: Selectivity for human NPY4 over NPY1 receptor
[4] = Selectivity for human NPY4 over rat-human hybrid NPY5 receptor
[5] = Displacement of […] from rat-human hybrid NPY5 receptor expressed in CHO cells; format: cell-based
Method in brief: (§1)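 Competition binding on membranes (5-10 µg protein) from CHO cells stably expressing human Y1, Y2 or rat-human hybrid Y5 receptors. Radioligand 0.2 nM 125I-PYY, incubated with a range of peptide concentrations in 50 mM HEPES pH 7.3, 0.1% BSA, 2.5 mM CaCl2 and 1 mM MgCl2 for 90 min at room temperature. Bound ligand separated on PEI-treated glass fibre filters, washed with PBS and γ-counted. 1 µM NPY defined nonspecific binding. Duplicate points, three experiments, nonlinear regression.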

[6] = target: T2, Neuropeptide Y receptor type 4 (Homo sapiens, UniProt P50391); test: Agonist activity at human NPY4 receptor in CHO cells by inhibition of forskolin-stimulated cAMP synthesis
[7] = target: T3, Neuropeptide Y receptor type 1 (Homo sapiens, UniProt P25929); test: Displacement of […] from human NPY1 receptor expressed in CHO cells; format: cell-based; method in brief: as §1
T3 sequence (P25929 whole entry): T1 sequence (whole entry)

[8] = target: T4, Neuropeptide Y receptor type 2 (Homo sapiens, UniProt P49146); test: Displacement of […] from human NPY2 receptor expressed in CHO cells; format: cell-based; method in brief: as §1
T4 sequence (P49146 whole entry): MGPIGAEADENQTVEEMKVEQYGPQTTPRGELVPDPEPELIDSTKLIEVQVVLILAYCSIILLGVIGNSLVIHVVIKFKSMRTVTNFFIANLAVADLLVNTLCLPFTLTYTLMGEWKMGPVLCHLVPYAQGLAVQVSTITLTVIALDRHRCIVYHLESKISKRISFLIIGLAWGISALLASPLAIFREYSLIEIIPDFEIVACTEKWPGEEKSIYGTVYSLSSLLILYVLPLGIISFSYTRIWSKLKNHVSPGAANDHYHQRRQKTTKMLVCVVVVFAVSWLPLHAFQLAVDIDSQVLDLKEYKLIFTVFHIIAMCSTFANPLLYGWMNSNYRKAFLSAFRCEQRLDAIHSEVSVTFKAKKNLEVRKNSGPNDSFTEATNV

[9] = target: T2, Neuropeptide Y receptor type 4; test: Displacement of [125I]hPP from human NPY4 receptor expressed in CHO cells; format: cell-based
Method in brief: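 Y4 binding used membranes from CHO cells stably expressing cloned human Y4, with 125I-PP as radioligand. Competing peptides were tested over a range of concentrations in 50 mM HEPES pH 7.3, 0.1% BSA, 2.5 mM CaCl2 and 1 mM MgCl2 for 90 min at room temperature. Separation was by filtration and γ-counting. Nonspecific binding was taken with 1 µM PP. Duplicate points, three experiments, nonlinear regression.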

[10] = target: T3, Neuropeptide Y receptor type 1; test: Agonist activity at human NPY1 receptor in CHO cells by inhibition of forskolin-stimulated cAMP synthesis; format: functional, cell-based

T2 sequence (P50391 whole entry): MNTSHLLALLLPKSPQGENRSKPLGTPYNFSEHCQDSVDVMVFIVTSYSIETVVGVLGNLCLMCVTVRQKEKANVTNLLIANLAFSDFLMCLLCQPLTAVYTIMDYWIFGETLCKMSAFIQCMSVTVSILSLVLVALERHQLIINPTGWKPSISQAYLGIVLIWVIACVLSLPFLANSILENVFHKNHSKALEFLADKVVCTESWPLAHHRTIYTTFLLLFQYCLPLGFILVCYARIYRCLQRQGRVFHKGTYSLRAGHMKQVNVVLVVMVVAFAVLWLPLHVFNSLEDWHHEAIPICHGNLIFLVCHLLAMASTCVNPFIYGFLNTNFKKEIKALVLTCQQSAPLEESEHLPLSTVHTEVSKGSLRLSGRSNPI

Row | SMILES | Kb [1] [nM] | Selectivity ratio [2] | Selectivity ratio [3] | Selectivity ratio [4] | Ki [5] [nM] | EC50 [6] [nM] | Ki [7] [nM] | Ki [8] [nM] | Ki [9] [nM] | EC50 [10] [nM]
1 | CCC[C@H](NC(=O)[C@H](CCCN=C(N)N)NC(=O)[C@H](Cc1c[nH]c2ccccc12)NC(=O)[C@@H](N)CSSC[C@H](N)C(=O)N[C@@H](Cc1c[nH]c2ccccc12)C(=O)N[C@@H](CCCN=C(N)N)C(=O)N[C@@H](CCC)C(=O)N[C@@H](CCCN=C(N)N)C(=O)N[C@@H](Cc1ccc(O)cc1)C(N)=O)C(=O)N[C@@H](CCCN=C(N)N)C(=O)N[C@@H](Cc1ccc(O)cc1)C(N)=O (I: H-CWR[Nva]RY-NH2 / II: H-CWR[Nva]RY-NH2; disulfide I:1-II:1) | 1730 | 110 | 10 | 30 | 770 |  |  |  |  | 
2 | CCC[C@H](NC(=O)[C@H](CCCN=C(N)N)NC(=O)[C@H](Cc1c[nH]c2ccccc12)NC(=O)[C@@H](N)CC[C@H](N)C(=O)N[C@@H](Cc1c[nH]c2ccccc12)C(=O)N[C@@H](CCCN=C(N)N)C(=O)N[C@@H](CCC)C(=O)N[C@@H](CCCN=C(N)N)C(=O)N[C@@H](Cc1ccc(O)cc1)C(N)=O)C(=O)N[C@@H](CCCN=C(N)N)C(=O)N[C@@H](Cc1ccc(O)cc1)C(N)=O |  | 85 | 34 | 78 | 330 | 460 | 140 | 360 | 4.2 | 
3 | CCC[C@H](NC(=O)[C@H](CCCN=C(N)N)NC(=O)[C@H](Cc1c[nH]c2ccccc12)NC(=O)[C@@H](N)CCC[C@H](N)C(=O)N[C@@H](Cc1c[nH]c2ccccc12)C(=O)N[C@@H](CCCN=C(N)N)C(=O)N[C@@H](CCC)C(=O)N[C@@H](CCCN=C(N)N)C(=O)N[C@@H](Cc1ccc(O)cc1)C(N)=O)C(=O)N[C@@H](CCCN=C(N)N)C(=O)N[C@@H](Cc1ccc(O)cc1)C(N)=O (stereo in doubt; 2B) [listing 1 of 2 here] |  |  |  |  | 2280 | 220 | 140 | 260 | 4.1 | 
4 | CCC[C@H](NC(=O)[C@H](CCCN=C(N)N)NC(=O)[C@H](Cc1c[nH]c2ccccc12)NC(=O)[C@@H](N)CCCC[C@H](N)C(=O)N[C@@H](Cc1c[nH]c2ccccc12)C(=O)N[C@@H](CCCN=C(N)N)C(=O)N[C@@H](CCC)C(=O)N[C@@H](CCCN=C(N)N)C(=O)N[C@@H](Cc1ccc(O)cc1)C(N)=O)C(=O)N[C@@H](CCCN=C(N)N)C(=O)N[C@@H](Cc1ccc(O)cc1)C(N)=O (stereo in doubt; 4A) [listing 1 of 2 here] |  | 100 | 20 | 30 |  |  |  |  |  | 
5 | CCC[C@H](NC(=O)[C@H](CCCN=C(N)N)NC(=O)[C@H](Cc1c[nH]c2ccccc12)NC(=O)[C@@H](N)CCCC[C@H](N)C(=O)N[C@@H](Cc1c[nH]c2ccccc12)C(=O)N[C@@H](CCCN=C(N)N)C(=O)N[C@@H](CCC)C(=O)N[C@@H](CCCN=C(N)N)C(=O)N[C@@H](Cc1ccc(O)cc1)C(N)=O)C(=O)N[C@@H](CCCN=C(N)N)C(=O)N[C@@H](Cc1ccc(O)cc1)C(N)=O (stereo in doubt; 4B) [listing 1 of 2 here] |  |  |  |  | 280 | 370 | 80 | 530 | 2 | 1410
6 | CCC[C@H](NC(=O)[C@H](CCCN=C(N)N)NC(=O)[C@H](Cc1c[nH]c2ccccc12)NC(=O)[C@H](Cc1ccc(O)cc1)NC(=O)[C@H](CCCN=C(N)N)NC(=O)[C@H](CCC)NC(=O)[C@H](CCCN=C(N)N)NC(=O)[C@@H](N)Cc1c[nH]c2ccccc12)C(=O)N[C@@H](CCCN=C(N)N)C(=O)N[C@@H](Cc1ccc(O)cc1)C(N)=O (H-WR[Nva]RYWR[Nva]RY-NH2) | 320 | 200 | 50 | 50 | 250 | 290 | 220 | 1050 | 5.3 | 
7 | CCC[C@H](NC(=O)[C@H](CCCN=C(N)N)NC(=O)[C@H](Cc1c[nH]c2ccccc12)NC(=O)[C@@H](N)CCCC[C@H](N)C(=O)N[C@@H](Cc1c[nH]c2ccccc12)C(=O)N[C@@H](CCCN=C(N)N)C(=O)N[C@@H](CCC)C(=O)N[C@@H](CCCN=C(N)N)C(=O)N[C@@H](Cc1ccc(O)cc1)C(N)=O)C(=O)N[C@@H](CCCN=C(N)N)C(=O)N[C@@H](Cc1ccc(O)cc1)C(N)=O (stereo in doubt; 4B) [listing 2 of 2 here] |  | 270 | 40 | 140 |  |  |  |  |  | 
8 | CCC[C@H](NC(=O)[C@H](CCCNC(=N)N)NC(=O)[C@H](Cc1c[nH]c2ccccc12)NC(=O)[C@@H](N)CSSC[C@H](N)C(=O)N[C@@H](Cc1c[nH]c2ccccc12)C(=O)N[C@@H](CCCNC(=N)N)C(=O)N[C@@H](CCC)C(=O)N[C@@H](CCCNC(=N)N)C(=O)N[C@@H](Cc1ccc(O)cc1)C(N)=O)C(=O)N[C@@H](CCCNC(=N)N)C(=O)N[C@@H](Cc1ccc(O)cc1)C(N)=O (I: H-CWR[Nva]RY-NH2 / II: H-CWR[Nva]RY-NH2; disulfide I:1-II:1) |  |  |  |  |  | 570 | 340 | > 3000 | 30 | 
9 | CCC[C@H](NC(=O)[C@H](CCCN=C(N)N)NC(=O)[C@H](Cc1c[nH]c2ccccc12)NC(=O)[C@@H](N)CCCC[C@H](N)C(=O)N[C@@H](Cc1c[nH]c2ccccc12)C(=O)N[C@@H](CCCN=C(N)N)C(=O)N[C@@H](CCC)C(=O)N[C@@H](CCCN=C(N)N)C(=O)N[C@@H](Cc1ccc(O)cc1)C(N)=O)C(=O)N[C@@H](CCCN=C(N)N)C(=O)N[C@@H](Cc1ccc(O)cc1)C(N)=O (stereo in doubt; 4A) [listing 2 of 2 here] |  |  |  |  | 120 | 430 | 90 | 390 | 4.1 | 
10 | CCC[C@H](NC(=O)[C@H](CCCN=C(N)N)NC(=O)[C@H](Cc1c[nH]c2ccccc12)NC(=O)[C@@H](N)CCC[C@H](N)C(=O)N[C@@H](Cc1c[nH]c2ccccc12)C(=O)N[C@@H](CCCN=C(N)N)C(=O)N[C@@H](CCC)C(=O)N[C@@H](CCCN=C(N)N)C(=O)N[C@@H](Cc1ccc(O)cc1)C(N)=O)C(=O)N[C@@H](CCCN=C(N)N)C(=O)N[C@@H](Cc1ccc(O)cc1)C(N)=O (stereo in doubt; 2B) [listing 2 of 2 here] |  | 60 | 40 | 550 |  |  |  |  |  | 
11 | CCC[C@H](NC(=O)[C@H](CCCN=C(N)N)NC(=O)[C@H](Cc1c[nH]c2ccccc12)NC(=O)[C@@H](N)CCC[C@H](N)C(=O)N[C@@H](Cc1c[nH]c2ccccc12)C(=O)N[C@@H](CCCN=C(N)N)C(=O)N[C@@H](CCC)C(=O)N[C@@H](CCCN=C(N)N)C(=O)N[C@@H](Cc1ccc(O)cc1)C(N)=O)C(=O)N[C@@H](CCCN=C(N)N)C(=O)N[C@@H](Cc1ccc(O)cc1)C(N)=O (stereo in doubt; 2A) [listing 1 of 2 here] |  |  |  |  | 2160 | 200 | 120 | 310 | 4.3 | 
12 | CCC[C@H](NC(=O)[C@H](CCCN=C(N)N)NC(=O)[C@H](Cc1c[nH]c2ccccc12)NC(=O)[C@@H](N)CCC[C@H](N)C(=O)N[C@@H](Cc1c[nH]c2ccccc12)C(=O)N[C@@H](CCCN=C(N)N)C(=O)N[C@@H](CCC)C(=O)N[C@@H](CCCN=C(N)N)C(=O)N[C@@H](Cc1ccc(O)cc1)C(N)=O)C(=O)N[C@@H](CCCN=C(N)N)C(=O)N[C@@H](Cc1ccc(O)cc1)C(N)=O (stereo in doubt; 2A) [listing 2 of 2 here] |  | 70 | 30 | 500 |  |  |  |  |  | 

— ChEMBL document CHEMBL1146122, “Neuropeptide Y (NPY) Y4 receptor selective agonists based on NPY(32-36): development of an anorectic Y4 receptor selective agonist with picomolar affinity” (J Med Chem, 2006)
